Experimental data pooled from the literature.
Compare with care: the assays were run in different laboratories. pIC50: −log10 of the molar value.
Cell line: PC-3
Observed: cell growth or viability

Structure (SMILES) | assay | conditions | measurement | value
CC1(P2(=O)CCCCC2)CCCCC1 | MTT | 72 h | pIC50 | < 4.00
COc1cc(C(=O)c2nc(-c3cccc4c3CCN4)c[nH]2)cc(OC)c1OC | MTS | 72 h | pIC50 | 7.66
NS(=O)(=O)c1ccc(-n2nc(C(=O)NN=Cc3ccccc3O)cc2-c2ccccc2)cc1 | fluorescence | 48 h | pIC50 | 4.75
O[C@@H]1[C@@H](O)[C@H](Nc2cc3cccnc3c3ncccc23)OC[C@H]1O | MTT | 48 h, dark | pIC50 | 5.41
COc1cc(C(=O)c2nc(-c3ccsc3)c[nH]2)cc(OC)c1OC | MTS | 72 h | pIC50 | 7.06
COc1cc(C=NNC(=O)c2cc(-c3ccccc3)n(-c3ccc(S(N)(=O)=O)cc3)n2)cc(OC)c1OC | fluorescence | 48 h | pIC50 | 4.48
O=P1(C2CCCCC2)CCCCC1 | MTT | 72 h | pIC50 | 4.19
CC(=O)O[C@H]1[C@H](OC(C)=O)[C@@H](Nc2cc3cccnc3c3ncccc23)OC[C@@H]1OC(C)=O | MTT | 48 h, dark | pIC50 | 5.85
CC(C)c1ccc(/C=C2\N=C(SCC(=O)O)N(c3ccccc3)C2=O)cc1 | MTT |  | IC50 | 50 µg/mL
NS(=O)(=O)c1ccc(-n2nc(C(=O)NN3C(=O)c4ccccc4C3=O)cc2-c2ccccc2)cc1 | fluorescence | 48 h | pIC50 | 4.26
COc1cc(C(=O)c2nc(-c3cccc4[nH]ccc34)c[nH]2)cc2c1OCO2 | MTS | 72 h | pIC50 | 8.30
CN(C)c1cccc2c(S(=O)(=O)NCCCCN=C=S)cccc12 | MTT | 24 h | pIC50 | 4.77
NS(=O)(=O)c1ccc(-n2nc(C(=O)NN3C(=O)CCC3=O)cc2-c2ccccc2)cc1 | fluorescence | 48 h | pIC50 | 4.44
COc1cccc2c1C(=O)c1c(O)c3c(c(O)c1C2=O)C[C@@](O)(C(=O)CO)C[C@@H]3O[C@H]1C[C@H](N)[C@H](O)[C@H](C)O1 | MTT |  | IC50 | 4.81 µg/mL
COc1cc(C(=O)c2nc(-c3ccncc3)c[nH]2)cc(OC)c1OC | MTS | 72 h | pIC50 | < 6.00
NS(=O)(=O)c1ccc(-n2nc(C(=O)NN=Cc3cccnc3)cc2-c2ccccc2)cc1 | fluorescence | 48 h | pIC50 | 4.41
CC1(P2(=O)CCCCC2)C=CCC=C1 | MTT | 72 h | pIC50 | < 4.00
NS(=O)(=O)c1ccc(-n2nc(-c3nnc(S)o3)cc2-c2ccccc2)cc1 | fluorescence | 48 h | pIC50 | 4.29
COc1cc(C(=O)c2nc(-c3cccc4[nH]nnc34)c[nH]2)cc(OC)c1OC | MTS | 72 h | pIC50 | 7.69
